{"source": "ChEMBL document CHEMBL4513216", "about": "“Probing the Open Global Health Chemical Diversity Library for Multistage-Active Starting Points for Next-Generation Antimalarials” (ACS Infect Dis, 2020)", "assay": "Toxicity liver stage against HepG2, at 10uM", "type": "cell-based", "design": "test concentration 10 uM, cell line HepG2-A16-CD81EGFP", "conditions": "human, HepG2-A16-CD81EGFP cells; read-out: INHIBITION", "summary_of_the_method": "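Uninfected HepG2-A16-CD81EGFP cells, 3 × 10^3 per well, 1536-well, plated on prespotted compound at 10 μM final, parasite-free screening media added to match infected plates; puromycin 10 μM positive, DMSO 0.5% negative; run in parallel with 48 h PbLuc assay at 37 °C, 5% CO2; viability by CellTiter-Glo luminescence, normalized to controls.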", "data": [{"smiles": "Cc1nn(C)cc1C1CC(=O)Nc2c1cnn2C(C)C", "note": "(centres undefined)", "values": [{"measurement": "cytotoxicity at 10 µM", "result": -4.31, "unit": "%"}]}, {"smiles": "COC(=O)CCNC(=O)c1cc(-c2ccc(OC)cc2)nn1C", "values": [{"measurement": "cytotoxicity at 10 µM", "result": 4.75, "unit": "%"}]}, {"smiles": "Cc1nn(CCNS(=O)(=O)c2ccccc2)c(C)c1Cl", "values": [{"measurement": "cytotoxicity at 10 µM", "result": -5.26, "unit": "%"}]}, {"smiles": "CCc1nccn1-c1nccnc1C1CCCN(C(=O)COC)C1", "note": "(centres undefined)", "values": [{"measurement": "cytotoxicity at 10 µM", "result": -21.5, "unit": "%"}]}, {"smiles": "O=C(N[C@@H]1CCC[C@@H](N2CCCC2)[C@@H]1O)c1cc2ccccc2[nH]1", "values": [{"measurement": "cytotoxicity at 10 µM", "result": -16.2, "unit": "%"}]}, {"smiles": "Cc1ccnc(C2CCN(C(=O)c3cnn(C)c3)C2)n1", "note": "(centres undefined)", "values": [{"measurement": "cytotoxicity at 10 µM", "result": -15, "unit": "%"}]}, {"smiles": "O=C(c1ccncc1)N1CCC(c2nc(O)cc(-c3ccncc3)n2)C1", "note": "(centres undefined)", "values": [{"measurement": "cytotoxicity at 10 µM", "result": 0.873, "unit": "%"}]}, {"smiles": "CC(C)(C)c1cc(NC(=O)CNC2CCc3ncnn3C2)on1", "note": "(centres undefined)", "values": [{"measurement": "cytotoxicity at 10 µM", "result": 9.03, "unit": "%"}]}, {"smiles": "Cc1cc(S(C)(=O)=O)c(C)c(S(=O)(=O)NCC2CCCO2)c1", "note": "(centres undefined)", "values": [{"measurement": "cytotoxicity at 10 µM", "result": -8.02, "unit": "%"}]}, {"smiles": "Cc1nc(CNC(=O)NCCC2=CCCC2)oc1C", "values": [{"measurement": "cytotoxicity at 10 µM", "result": -1.18, "unit": "%"}]}, {"smiles": "Cc1cccc(C(=O)NCCNCC2CNc3ccnn3C2)c1", "note": "(centres undefined)", "values": [{"measurement": "cytotoxicity at 10 µM", "result": -0.00278, "unit": "%"}]}, {"smiles": "CC(C)C1CN(C(=O)c2ccsc2)CCS1", "note": "(centres undefined)", "values": [{"measurement": "cytotoxicity at 10 µM", "result": 2.46, "unit": "%"}]}, {"smiles": "O=C(NS(=O)(=O)c1ccc(F)cc1)C1CCOc2ccccc21", "note": "(centres undefined)", "values": [{"measurement": "cytotoxicity at 10 µM", "result": 9.91, "unit": "%"}]}, {"smiles": "Cc1cc2cc(CNC3CCN(CC4CCOC4)CC3)oc2cc1C", "note": "(centres undefined)", "values": [{"measurement": "cytotoxicity at 10 µM", "result": -8.14, "unit": "%"}]}, {"smiles": "COCCNS(=O)(=O)c1ccc(CNc2ncccc2C#N)cc1", "values": [{"measurement": "cytotoxicity at 10 µM", "result": 6.47, "unit": "%"}]}, {"smiles": "CC(=O)c1ccc(C(=O)N2CCCCC2c2nc[nH]n2)cc1", "note": "(centres undefined)", "values": [{"measurement": "cytotoxicity at 10 µM", "result": -5.3, "unit": "%"}]}, {"smiles": "Cc1noc(-c2ccnc(N3CCC(N4CCCC4)CC3)c2)n1", "values": [{"measurement": "cytotoxicity at 10 µM", "result": 0.409, "unit": "%"}]}, {"smiles": "CS(=O)(=O)c1ccc(NC(=O)N2CCc3sccc3C2)cn1", "values": [{"measurement": "cytotoxicity at 10 µM", "result": 85.1, "unit": "%"}]}, {"smiles": "CSc1cc2c(cc1NC(=O)NCC(C)(C)C(N)=O)OCCO2", "values": [{"measurement": "cytotoxicity at 10 µM", "result": -10.9, "unit": "%"}]}, {"smiles": "COCC1COCCC12CCN(S(=O)(=O)c1ccccc1C)CC2", "note": "(centres undefined)", "values": [{"measurement": "cytotoxicity at 10 µM", "result": -5.42, "unit": "%"}]}, {"smiles": "CCS(=O)(=O)N1C[C@@H](c2ccccc2)[C@@]2(CCNC2=O)C1", "values": [{"measurement": "cytotoxicity at 10 µM", "result": -108, "unit": "%"}]}, {"smiles": "Cn1cccc1C(=O)N1C[C@H]2CN(CCN3CCCC3)C(=O)[C@H]2C1", "values": [{"measurement": "cytotoxicity at 10 µM", "result": -119, "unit": "%"}]}, {"smiles": "COCC(C)NCc1nc(-c2ccc(C)cc2)c(-c2ccccn2)[nH]1", "note": "(centres undefined)", "values": [{"measurement": "cytotoxicity at 10 µM", "result": -3.81, "unit": "%"}]}, {"smiles": "C=C(C)COc1ccccc1C(=O)N1CCC(C(=O)NCC)C1", "note": "(centres undefined)", "values": [{"measurement": "cytotoxicity at 10 µM", "result": 8.89, "unit": "%"}]}, {"smiles": "OCC1CCN(C[C@@H]2CN(C3Cc4ccccc4C3)C[C@@H]2CO)CC1", "values": [{"measurement": "cytotoxicity at 10 µM", "result": -2.02, "unit": "%"}]}, {"smiles": "Cc1cc(-c2nn(C)c(Cl)c2CN2CCCCC(N)C2)no1", "note": "(centres undefined)", "values": [{"measurement": "cytotoxicity at 10 µM", "result": -2.1, "unit": "%"}]}, {"smiles": "CCc1c(C)sc2ncnc(N3C[C@H](O)[C@@H](N4CCCC4)C3)c12", "values": [{"measurement": "cytotoxicity at 10 µM", "result": -4.36, "unit": "%"}]}, {"smiles": "CCOCCCNc1nc2c(s1)c(C)nn2C", "values": [{"measurement": "cytotoxicity at 10 µM", "result": 1.54, "unit": "%"}]}, {"smiles": "CCc1nc(C)sc1CN1CC[C@](C)(O)[C@H](C)C1", "values": [{"measurement": "cytotoxicity at 10 µM", "result": -2.11, "unit": "%"}]}, {"smiles": "CN(Cc1noc2c1CCCC2)C(=O)C1CCOc2ccccc2C1", "note": "(centres undefined)", "values": [{"measurement": "cytotoxicity at 10 µM", "result": -7.11, "unit": "%"}]}, {"smiles": "O=C(CCc1cn[nH]c1)N1CCC(C2CCN(c3ncccn3)CC2)C1", "note": "(centres undefined)", "values": [{"measurement": "cytotoxicity at 10 µM", "result": 10.2, "unit": "%"}]}, {"smiles": "CCC1c2cccn2CCN1C(=O)c1ccc2nonc2c1", "note": "(centres undefined)", "values": [{"measurement": "cytotoxicity at 10 µM", "result": -13.2, "unit": "%"}]}, {"smiles": "Cc1nsc(NC(=O)N2CCN(Cc3ccc(F)cc3)C(=O)C2)n1", "values": [{"measurement": "cytotoxicity at 10 µM", "result": 1.07, "unit": "%"}]}, {"smiles": "OCCN1CCN(Cc2coc(-c3cccc(F)c3)n2)CC1", "values": [{"measurement": "cytotoxicity at 10 µM", "result": -21.6, "unit": "%"}]}, {"smiles": "CC(=O)c1ccc(N2CCN(C(=O)NCc3cc[nH]n3)CC2)cc1", "values": [{"measurement": "cytotoxicity at 10 µM", "result": -2.17, "unit": "%"}]}, {"smiles": "COc1c(CNC2CCN(C(=O)C(C)C)CC2)c(C(C)C)nn1C", "values": [{"measurement": "cytotoxicity at 10 µM", "result": 1.25, "unit": "%"}]}, {"smiles": "CCC(CC)NC(=O)Cn1cc(-c2ccccc2)cn1", "values": [{"measurement": "cytotoxicity at 10 µM", "result": -0.0581, "unit": "%"}]}, {"smiles": "Cc1oncc1C(=O)N[C@@H]1CN(CC2CC2)C[C@@H]2CCCO[C@@H]21", "values": [{"measurement": "cytotoxicity at 10 µM", "result": -103, "unit": "%"}]}, {"smiles": "C[C@H]1CN(c2ccccn2)C[C@@]12CCN(Cc1cccnc1)C2=O", "values": [{"measurement": "cytotoxicity at 10 µM", "result": -1.16, "unit": "%"}]}, {"smiles": "C[C@@H]1CN(C(=O)c2ccc[nH]2)C[C@]12CCN(CCN1CCCC1)C2=O", "values": [{"measurement": "cytotoxicity at 10 µM", "result": 10.4, "unit": "%"}]}, {"smiles": "Cc1noc2nc(C3CCN(Cc4cccnc4)CC3)cc(C(F)F)c12", "values": [{"measurement": "cytotoxicity at 10 µM", "result": -2.5, "unit": "%"}]}, {"smiles": "CN(C)CCNC(=O)c1nc2c(s1)CCCN2C(=O)C1CC1", "values": [{"measurement": "cytotoxicity at 10 µM", "result": -108, "unit": "%"}]}, {"smiles": "c1cnc(N2CCO[C@H]3CN(CC4CCOCC4)C[C@H]32)nc1", "values": [{"measurement": "cytotoxicity at 10 µM", "result": -95.9, "unit": "%"}]}, {"smiles": "CC(=O)N1C[C@H]2CC[C@@H](C1)N(C(=O)CCc1n[nH]c3c1CCCC3)C2", "values": [{"measurement": "cytotoxicity at 10 µM", "result": 10.3, "unit": "%"}]}]}
